From ChEMBL document CHEMBL1138746, “Indolebutylamines as selective 5-HT(1A) agonists” (J Med Chem, 2004)

What was measured:
[1] = target: 5-hydroxytryptamine receptor 1A (Homo sapiens) (UniProt P08908); experiment: Effective dose against 5-hydroxytryptamine 1A receptor
[2] = target: D(2) dopamine receptor (Rattus norvegicus, UniProt P61169); experiment: Displacement of [3H]spiperone from dopamine D2 receptor of rat striatal membranes; format: cell membranes, Membrane
Summary of the method: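 Rat striatal membranes (0.3–1.0 mg protein/mL) were incubated with 0.1 nM [3H]spiperone in Tris-HCl buffer (pH 7.1) containing 120 mmol/L NaCl, 5 mmol/L KCl, 1 mmol/L CaCl2, 1 mmol/L MgCl2 and 0.1% ascorbic acid, at 37 °C for 15 min. Bound ligand was separated by filtration with three ice-cold washes. Nonspecific binding was defined with 1 mmol/L (+)-butaclamol. IC50 (50% inhibition of binding) came from 5–10 concentrations, each in triplicate.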

[3] = target: T1, 5-hydroxytryptamine receptor 1A (Rattus norvegicus, UniProt P19327); experiment: Inhibition of 8-OH DPAT bindign to rat hydroxytryptamine 1A receptor in hippocampal membranes
T1 sequence (P19327 whole entry): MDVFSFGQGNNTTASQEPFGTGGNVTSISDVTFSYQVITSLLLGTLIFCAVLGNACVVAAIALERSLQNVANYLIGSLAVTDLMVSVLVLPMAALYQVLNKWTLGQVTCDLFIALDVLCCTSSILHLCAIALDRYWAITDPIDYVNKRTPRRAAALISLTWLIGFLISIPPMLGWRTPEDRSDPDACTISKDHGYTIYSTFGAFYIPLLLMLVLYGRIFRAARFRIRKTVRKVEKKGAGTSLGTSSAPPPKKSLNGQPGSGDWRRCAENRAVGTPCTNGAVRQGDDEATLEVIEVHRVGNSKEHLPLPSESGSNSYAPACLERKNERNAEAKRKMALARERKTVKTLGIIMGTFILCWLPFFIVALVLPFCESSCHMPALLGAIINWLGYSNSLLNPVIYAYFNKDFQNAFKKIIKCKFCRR

[4] = Inhibition of 5-hydroxytryptamine 1D receptor
[5] = Inhibition of 5-hydroxytryptamine 2A receptor
[6] = Inhibition of Histamine H1 receptor
[7] = target: T2, Adrenergic receptor alpha-2 (Homo sapiens, UniProt P08913+P18825+P18089); experiment: Inhibition of Alpha-2 adrenergic receptor; format: protein assay
T2 sequence (P08913 whole entry): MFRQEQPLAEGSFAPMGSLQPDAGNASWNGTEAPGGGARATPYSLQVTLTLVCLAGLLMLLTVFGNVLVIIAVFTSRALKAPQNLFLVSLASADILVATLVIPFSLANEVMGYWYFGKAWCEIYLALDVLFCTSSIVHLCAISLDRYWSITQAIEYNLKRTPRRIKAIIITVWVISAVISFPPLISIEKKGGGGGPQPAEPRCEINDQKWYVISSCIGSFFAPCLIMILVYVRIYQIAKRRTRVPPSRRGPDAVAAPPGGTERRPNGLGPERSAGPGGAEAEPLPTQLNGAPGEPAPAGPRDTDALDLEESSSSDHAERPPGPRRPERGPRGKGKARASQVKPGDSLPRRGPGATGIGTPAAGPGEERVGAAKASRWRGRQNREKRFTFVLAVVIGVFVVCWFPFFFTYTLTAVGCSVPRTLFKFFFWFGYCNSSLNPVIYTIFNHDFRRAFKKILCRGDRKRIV
T2 sequence (P18825 whole entry): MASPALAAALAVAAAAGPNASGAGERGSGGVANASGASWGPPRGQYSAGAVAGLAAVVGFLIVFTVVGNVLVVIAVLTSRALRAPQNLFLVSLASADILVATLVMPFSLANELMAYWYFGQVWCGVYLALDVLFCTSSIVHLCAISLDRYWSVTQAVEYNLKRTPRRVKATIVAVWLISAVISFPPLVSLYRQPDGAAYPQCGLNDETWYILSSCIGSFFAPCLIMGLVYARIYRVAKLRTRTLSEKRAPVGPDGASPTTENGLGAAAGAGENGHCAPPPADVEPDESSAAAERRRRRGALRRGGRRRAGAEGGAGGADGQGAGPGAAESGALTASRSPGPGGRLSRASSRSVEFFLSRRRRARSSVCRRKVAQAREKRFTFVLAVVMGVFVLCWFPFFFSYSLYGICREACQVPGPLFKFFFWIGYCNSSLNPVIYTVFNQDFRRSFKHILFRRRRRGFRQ
T2 sequence (P18089 whole entry): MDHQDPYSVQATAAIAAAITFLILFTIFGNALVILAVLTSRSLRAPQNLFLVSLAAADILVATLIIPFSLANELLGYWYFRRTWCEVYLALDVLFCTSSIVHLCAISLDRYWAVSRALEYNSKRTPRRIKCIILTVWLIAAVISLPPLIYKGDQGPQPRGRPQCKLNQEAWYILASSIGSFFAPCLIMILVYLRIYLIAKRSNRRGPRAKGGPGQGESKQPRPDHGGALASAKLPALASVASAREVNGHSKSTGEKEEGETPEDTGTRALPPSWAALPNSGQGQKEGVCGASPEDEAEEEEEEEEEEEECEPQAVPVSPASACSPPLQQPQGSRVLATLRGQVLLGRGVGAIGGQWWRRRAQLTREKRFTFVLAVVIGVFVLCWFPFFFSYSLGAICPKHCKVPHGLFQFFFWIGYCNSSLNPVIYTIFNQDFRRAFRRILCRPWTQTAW

[8] = target: T3, Adrenergic receptor alpha-1 (Homo sapiens, UniProt P35348+P25100+P35368); experiment: Inhibition of Alpha-1 adrenergic receptor; format: protein assay
T3 sequence (P35348 whole entry): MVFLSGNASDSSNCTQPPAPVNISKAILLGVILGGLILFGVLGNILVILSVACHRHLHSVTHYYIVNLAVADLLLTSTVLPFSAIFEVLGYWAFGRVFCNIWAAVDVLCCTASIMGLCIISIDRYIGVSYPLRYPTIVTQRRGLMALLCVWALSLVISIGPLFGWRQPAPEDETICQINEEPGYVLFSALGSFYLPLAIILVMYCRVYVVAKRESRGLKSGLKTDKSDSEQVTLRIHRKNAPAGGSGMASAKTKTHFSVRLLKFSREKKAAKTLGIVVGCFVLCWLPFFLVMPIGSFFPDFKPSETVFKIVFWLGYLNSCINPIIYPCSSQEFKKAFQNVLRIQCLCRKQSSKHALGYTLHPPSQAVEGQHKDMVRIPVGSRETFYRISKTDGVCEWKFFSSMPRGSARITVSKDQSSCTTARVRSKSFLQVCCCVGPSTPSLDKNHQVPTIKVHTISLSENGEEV
T3 sequence (P25100 whole entry): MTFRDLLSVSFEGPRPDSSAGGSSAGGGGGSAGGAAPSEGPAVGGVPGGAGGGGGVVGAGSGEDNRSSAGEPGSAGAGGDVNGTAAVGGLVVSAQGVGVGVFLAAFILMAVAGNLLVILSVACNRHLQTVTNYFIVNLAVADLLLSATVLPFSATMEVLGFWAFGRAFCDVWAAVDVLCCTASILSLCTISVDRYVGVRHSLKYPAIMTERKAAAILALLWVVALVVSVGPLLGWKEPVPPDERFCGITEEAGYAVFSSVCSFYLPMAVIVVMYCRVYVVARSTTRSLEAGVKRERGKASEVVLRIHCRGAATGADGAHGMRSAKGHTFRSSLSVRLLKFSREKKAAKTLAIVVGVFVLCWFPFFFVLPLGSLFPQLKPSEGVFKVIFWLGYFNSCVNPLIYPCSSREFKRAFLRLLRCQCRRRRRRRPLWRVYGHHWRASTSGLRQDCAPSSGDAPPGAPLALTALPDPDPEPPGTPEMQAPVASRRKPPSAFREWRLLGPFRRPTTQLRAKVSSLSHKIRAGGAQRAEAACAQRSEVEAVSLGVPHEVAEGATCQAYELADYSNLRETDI
T3 sequence (P35368 whole entry): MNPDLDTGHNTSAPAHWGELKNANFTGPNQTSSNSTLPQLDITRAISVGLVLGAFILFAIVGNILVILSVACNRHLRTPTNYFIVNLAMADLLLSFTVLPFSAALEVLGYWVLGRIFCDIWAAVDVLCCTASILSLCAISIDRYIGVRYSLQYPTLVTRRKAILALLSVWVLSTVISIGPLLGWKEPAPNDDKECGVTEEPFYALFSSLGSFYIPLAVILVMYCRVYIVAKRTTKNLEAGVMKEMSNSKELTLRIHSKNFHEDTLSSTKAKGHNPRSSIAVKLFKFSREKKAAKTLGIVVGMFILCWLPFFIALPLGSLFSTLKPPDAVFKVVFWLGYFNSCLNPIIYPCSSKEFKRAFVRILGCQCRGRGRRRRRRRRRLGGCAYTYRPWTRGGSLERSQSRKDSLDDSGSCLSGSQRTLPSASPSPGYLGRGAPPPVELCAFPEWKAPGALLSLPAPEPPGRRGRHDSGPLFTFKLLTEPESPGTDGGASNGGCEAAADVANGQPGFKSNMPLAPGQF

[9] = Inhibition of 5-hydroxytryptamine 2C receptor
[10] = target: 5-hydroxytryptamine receptor 1A (Homo sapiens) (UniProt P08908); experiment: Effective dose against 5-HT1a receptor
[11] = Inhibition of hydroxytryptamine 2C receptor

D(2) dopamine receptor, sequence (P61169 whole entry): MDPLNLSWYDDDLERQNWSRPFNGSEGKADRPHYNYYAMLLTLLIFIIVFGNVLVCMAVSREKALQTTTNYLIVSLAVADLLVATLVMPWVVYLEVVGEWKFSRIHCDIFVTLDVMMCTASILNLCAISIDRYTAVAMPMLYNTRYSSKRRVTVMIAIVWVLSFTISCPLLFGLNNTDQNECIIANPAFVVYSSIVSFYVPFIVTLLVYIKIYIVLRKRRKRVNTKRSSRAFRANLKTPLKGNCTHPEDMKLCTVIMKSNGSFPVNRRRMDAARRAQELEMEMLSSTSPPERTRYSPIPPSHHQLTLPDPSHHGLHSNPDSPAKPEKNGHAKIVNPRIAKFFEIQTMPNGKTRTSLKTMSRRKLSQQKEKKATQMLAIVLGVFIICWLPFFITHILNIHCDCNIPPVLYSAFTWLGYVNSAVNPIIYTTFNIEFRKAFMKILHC
5-hydroxytryptamine receptor 1A (Homo sapiens), sequence (P08908 whole entry, looked up): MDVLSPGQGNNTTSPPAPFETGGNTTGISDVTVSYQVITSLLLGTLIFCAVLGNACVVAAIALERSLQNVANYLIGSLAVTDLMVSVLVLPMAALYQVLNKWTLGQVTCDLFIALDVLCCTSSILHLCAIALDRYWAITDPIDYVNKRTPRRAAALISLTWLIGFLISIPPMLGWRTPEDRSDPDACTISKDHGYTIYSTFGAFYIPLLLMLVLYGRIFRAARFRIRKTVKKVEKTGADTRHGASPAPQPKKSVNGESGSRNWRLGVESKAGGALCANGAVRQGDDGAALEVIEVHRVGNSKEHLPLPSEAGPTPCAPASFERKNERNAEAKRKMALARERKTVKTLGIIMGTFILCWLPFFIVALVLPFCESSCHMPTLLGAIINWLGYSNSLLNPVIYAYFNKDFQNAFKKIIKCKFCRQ

Row | ED50 [1] | IC50 [2] | IC50 [3] | IC50 [4] | IC50 [5] | IC50 [6] | IC50 [7] | IC50 [8] | IC50 [9] | ED50 [10] | IC50 [11] | SMILES
1 | 0.07 nM | 100 nM | 0.5 nM | – | – | – | – | – | – | – | – | NC(=O)c1ccc2[nH]cc(CCCCN3CCN(c4ccc5c(c4)CCCO5)CC3)c2c1
2 | – | 22 nM | 0.4 nM | 400 nM | 240 nM | 19 nM | 900 nM | 100 nM | 800 nM | – | – | NC(=O)c1ccc2[nH]cc(CCCCN3CCN(c4ccc5c(c4)OCO5)CC3)c2c1
3 | – | 140 nM | 0.09 nM | – | 220 nM | 1000 nM | 2000 nM | 700 nM | – | – | – | COc1ccc(N2CCN(CCCCc3c[nH]c4ccc(C(N)=O)cc34)CC2)cc1
4 | – | > 850 nM | – | – | – | – | – | – | – | 4.7 nM | – | NC(=O)c1ccc(N2CCN(CCCCc3c[nH]c4ccc(C(N)=O)cc34)CC2)cc1
5 | – | 420 nM | – | > 10000 nM | 750 nM | 41 nM | 7000 nM | 1000 nM | – | – | 4000 nM | COc1ccc(N2CCN(CCCCc3c[nH]c4ccc(OC)cc34)CC2)cc1
